This is a sample that favours compounds with a hit; in the whole collection about 2.2% have one here.
Neddyl block: blocks human cullin neddylation; AID 651699; calls only at 25 µM; hit rate 0.58% among 360,000; TR-FRET cullin neddylation, biochemical; P61081+Q13564; in the data active = inhibition above about 36%
Target sequence (P61081 whole entry, looked up): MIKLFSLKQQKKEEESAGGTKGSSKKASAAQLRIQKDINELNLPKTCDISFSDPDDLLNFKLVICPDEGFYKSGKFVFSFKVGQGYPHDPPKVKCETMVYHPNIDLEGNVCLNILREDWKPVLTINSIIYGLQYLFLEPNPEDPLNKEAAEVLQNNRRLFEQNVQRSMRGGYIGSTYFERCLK
Target sequence (Q13564 whole entry, looked up): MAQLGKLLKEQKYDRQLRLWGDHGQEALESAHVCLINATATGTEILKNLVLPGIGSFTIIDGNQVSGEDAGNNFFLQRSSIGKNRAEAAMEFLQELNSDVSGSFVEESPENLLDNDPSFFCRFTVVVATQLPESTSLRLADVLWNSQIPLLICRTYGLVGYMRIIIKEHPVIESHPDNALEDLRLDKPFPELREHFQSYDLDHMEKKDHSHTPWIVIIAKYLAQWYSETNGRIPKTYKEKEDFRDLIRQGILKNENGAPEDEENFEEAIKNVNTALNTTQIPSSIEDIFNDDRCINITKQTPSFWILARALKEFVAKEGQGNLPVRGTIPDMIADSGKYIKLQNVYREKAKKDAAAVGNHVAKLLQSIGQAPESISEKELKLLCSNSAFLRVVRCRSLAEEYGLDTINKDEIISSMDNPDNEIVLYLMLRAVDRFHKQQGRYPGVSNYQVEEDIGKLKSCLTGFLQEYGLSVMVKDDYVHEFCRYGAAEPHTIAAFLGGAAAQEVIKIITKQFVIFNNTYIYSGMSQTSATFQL
KLK7 zymogen act: activators of human kallikrein-7 zymogen; AID 652039; activation, % at 7 µM; purified proKLK7, EDANS-DABCYL substrate fluorescence; 100% is mature enzyme control, 0% vehicle; hit rate 0.9% among 370,000;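 active = activation above the mean of all tested compounds plus 3 SD, computed per campaign excluding outliers beyond control limits, cut at about 13% in these data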
SKN-1 block: inhibitors of C. elegans SKN-1. C. elegans VP596 Pgst-4::GFP/RFP ratio, acrylamide-induced, 24 h. hit rate 0.49% among 360,000. inhibition, % at 21.8 µM. AID 624304;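 active = interference check ratio from 0.5 to 1.5 plus GFP to RFP signal ratio inhibition reaching or exceeding a fixed threshold, cut at about 30% in these data, passing the limit was not always enough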
DDE Tn7 FP inh: disrupts Tn7 cyclic peptide binding to fibrin D-Dimer-E complex. P02675. FP displacement of FITC-Tn7 peptide from fibrin DD(E); 0% = median of compound wells per plate. inhibition, % at 8.3 µM. hit rate 0.13% among 370,000. AID 720508;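 active = inhibition above the mean of compounds falling within the control limits plus 3 SD of them, cut at about 14% in these data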;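 also: 0% = plate median of compound wells and 100% = 10 µM Aha-Tn7 peptide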
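Assay system: human fibrin DD(E). Input: DD(E) 2 µM final. Medium: Tris buffer with calcium and detergent, pH 7.8. Compound dosing: single point at 8.3 µM. Timing: 10 min plus 3 h, room temperature. Technique: fluorescence polarization of the labelled Tn7 tracer. Read-out: percent inhibition. Replicates: singlicate testing.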
MT1-MMP act inh: inhibitors of human MT1-MMP activation | P50281 | HT1080 RFP-PRO-GFP cells, GFP/RFP ratio fluorescence, overnight; percent of plate control window, DMSO zero | GFP/RFP ratio change, % at 20 µM | hit rate 0.061% among 360,000 | AID 651647;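 active = GFP/RFP ratio change of at least 30% with cell ATP level not reduced by more than half and red fluorescence within 50% of control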
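Assay system: HT1080 cells carrying an RFP-PRO-GFP reporter | Dosing: Single dose of 20 µM compound, 1% DMSO final | Incubation: Cells overnight before dosing, compound overnight, 37 °C, 5% CO2 | Evaluation: GFP/RFP fluorescence ratio | Control set: DMSO and RFP-L50D-GFP cell wells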
DDE Tn6 FP inh: disrupts Tn6 cyclic peptide binding to fibrin D-Dimer-E complex; P02675; Fibrin DD(E) TRITC-Tn6 fluorescence polarization displacement; inhibition, % at 8.3 µM; hit rate 0.21% among 370,000; AID 720509;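 active = inhibition above a per-campaign cutoff: mean of compounds within control limits plus 3 SD, cut at about 15% in these data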;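 also: 0% = median of all compound wells on the plate and 100% = blocking peptide control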
proKLK7 act conf: confirmation of human kallikrein-7 zymogen activators; shares compounds with KLK7 zymogen act; hit rate 68% among 3,200; purified proKLK7, EDANS-DABCYL substrate fluorescence; scaled: vehicle 0, mature enzyme 100; activation, % at 7 µM;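 active = activation, as change over the incubation, above the mean of all tested compounds plus 3 SD, cut at about 13% in these data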
EDANS interfere: fluorescence interference counter-screen for KLK7 activators; shares compounds with KLK7 zymogen act; EDANS-DABCYL substrate fluorescence interference, no enzyme, 4 h; solvent 0%, active enzyme control 100%; activation, % at 7 µM; hit rate 80% among 3,200; AID 686952;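 active = activation above the all-compound mean plus 3 SD, ignoring values outside control-based bounds, cut at about 4.8% in these data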;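 also: value is the 4 h activation minus the activation read at time zero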
* hit, by the source's call.

COc1ccc(/C=N/NC(=O)c2nnn(-c3nonc3N)c2-c2cccs2)c(OC)c1 was read as KLK7 zymogen act 68*, SKN-1 block 15, DDE Tn7 FP inh 1, MT1-MMP act inh 1, DDE Tn6 FP inh -9, proKLK7 act conf -5 and EDANS interfere -21.
For CCC1CCCCN1Cc1c(O)ccc2c(=O)c(-c3ccccc3)coc12 (stereo not drawn) the results were KLK7 zymogen act 38*, SKN-1 block 30, DDE Tn7 FP inh -3, MT1-MMP act inh -4, DDE Tn6 FP inh 1, proKLK7 act conf 55* and EDANS interfere 33*.
`C(=N\N1CCN(Cc2ccccc2)CC1)/c1ccccc1` gave Neddyl block inactive, KLK7 zymogen act 0, SKN-1 block -2, DDE Tn7 FP inh -2, MT1-MMP act inh 0 and DDE Tn6 FP inh -1.
Screening CCOC(=O)c1cc(N2CCCCC2)nc2ccccc12 returned KLK7 zymogen act 17*, SKN-1 block 6, DDE Tn7 FP inh -5, MT1-MMP act inh -1, DDE Tn6 FP inh 7, proKLK7 act conf 3 and EDANS interfere 4.9*.
Screening CCCc1cc(=O)oc2c(CN3CCCC3)c(O)c(Cl)cc12 returned KLK7 zymogen act 70*, SKN-1 block 20, DDE Tn7 FP inh 4, MT1-MMP act inh -12, DDE Tn6 FP inh 4, proKLK7 act conf 64* and EDANS interfere 77*.
CCC1CCCN1Cn1cnc2c([nH]c3ccc(OC)cc32)c1=O (stereo not drawn) was read as KLK7 zymogen act 27*, SKN-1 block -2, DDE Tn7 FP inh 5, MT1-MMP act inh 2, DDE Tn6 FP inh -3, proKLK7 act conf 12 and EDANS interfere 11*.
`Nc1cccc(-c2cccc3nncn23)c1` gave Neddyl block inactive, KLK7 zymogen act 29*, SKN-1 block -8, DDE Tn7 FP inh -6, MT1-MMP act inh -5, DDE Tn6 FP inh -2, proKLK7 act conf 0 and EDANS interfere 0.
For CCn1cc(CNC(=O)CSc2nc(-c3ccc(OC)c(OC)c3)cc(C(F)(F)F)n2)c(C)n1 the results were KLK7 zymogen act 21*, SKN-1 block 3, DDE Tn7 FP inh -2, MT1-MMP act inh -1, DDE Tn6 FP inh 9, proKLK7 act conf 4 and EDANS interfere 8.2*.
Screening NC(=O)c1cccc(-c2cccc3nccn23)c1 returned Neddyl block inactive, KLK7 zymogen act 1, SKN-1 block -18, DDE Tn7 FP inh -3, MT1-MMP act inh -4 and DDE Tn6 FP inh 3.
Screening O=C1c2ccccc2NC(c2ccco2)N1O (stereo not drawn) returned Neddyl block inactive, KLK7 zymogen act 0, SKN-1 block -3, DDE Tn7 FP inh -3, MT1-MMP act inh 4 and DDE Tn6 FP inh 1.
Screening O=C(c1ccc(-n2nc(C(F)(F)F)c3c2CCCC3)cc1)N1CCOCC1 returned Neddyl block inactive, KLK7 zymogen act 0, SKN-1 block 12, DDE Tn7 FP inh 6, MT1-MMP act inh -1 and DDE Tn6 FP inh -1.
Cc1ccc(NC(=O)Cn2c(/C=C/c3ccccc3)nc3ccccc32)cc1C was read as KLK7 zymogen act 29*, SKN-1 block 13, DDE Tn7 FP inh 1, MT1-MMP act inh -4, DDE Tn6 FP inh 9, proKLK7 act conf 49* and EDANS interfere 43*.
`CCN=C1SC(CC(=O)NCCc2ccc(OC)cc2)C(=O)N1CC` (stereo not drawn) gave Neddyl block inactive, KLK7 zymogen act 0, SKN-1 block -2, DDE Tn7 FP inh 3, MT1-MMP act inh 0 and DDE Tn6 FP inh 9.
CCOCCCN1CC(C(=O)NCc2ccc3c(c2)OCO3)CC1=O (stereo not drawn) was read as Neddyl block inactive, KLK7 zymogen act 0, SKN-1 block 5, DDE Tn7 FP inh 5, MT1-MMP act inh -5 and DDE Tn6 FP inh 1.

Assay outcomes (PubChem)
